The text below walks through data of ChEMBL document CHEMBL3734704, “Synthesis and Biological Evaluation of Novel Bouchardatine Derivatives as Potential Adipogenesis/Lipogenesis Inhibitors for Antiobesity Treatment” (J Med Chem, 2015).

The subject of experiment [1] is HepG2. The experiment is described as follows: Decrease in cholesterol level in human HepG2 cells at 1 uM after 24 hrs by […] assay in presence of 0.5 mM oleic acid sodium. The class given is functional. The procedure, abridged: (§1)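 HepG-2 cells seeded, then after 24 h exposed to 0.5 mM oleic acid sodium plus compound (1 µM; dose series up to 10 µM) for 24 h, DMSO vehicle. Cells lysed in 0.2% Triton X-100 for 1 h, sonicated, centrifuged. Triglyceride measured by GPO-POD kit and cholesterol by kit, both normalized to BCA protein; n = 3.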

Experiment [2] deals with 3T3-L1. The experiment is described as follows: Inhibition of cell differentiation in mouse 3T3L1 cells assessed as delayed time point of cell contact inhibition at 0.5 uM for 9 days. The class given is functional. The procedure, abridged: (§2)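 3T3-L1 preadipocytes were induced to differentiate (IBMX/dexamethasone/insulin for 3 days, then insulin) with compound added from day 0 at 0.5 or 5 µM; DMSO vehicle served as control. Cells were collected and counted every day to follow proliferation and to find when contact inhibition resumed.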

A short description of experiment [3]: Decrease in triglyceride level in mouse 3T3L1 cells during all developmental stages at 0.5 uM for 9 days. The following applies: 3T3-L1. The class given is functional, cell-based. The procedure, abridged:
(§3)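 During 3T3-L1 differentiation with compound present (0.5 µM, or 5 µM for one compound), cells were collected and counted every day and triglyceride content was measured by TG assay.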

Experiment [4] deals with 3T3-L1. The experiment is described as follows: Activation of AMPK alpha in mouse 3T3L1 cells assessed as increase in phophorylated AMPK alpha at Thr 172 residue level at 0.2 mM after 10 mins by western blot analysis. The experiment is classed as cell-based. The procedure, abridged:
(§4)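 3T3-L1 cells in DMEM/10% FBS at 37 °C, 5% CO2, exposed for 10 min, 2 h or 24 h alongside a DMSO vehicle. Cells were lysed in RIPA with PMSF, Na3VO4, NaF and protease inhibitors. Lysates were run on SDS-PAGE and blotted to PVDF, blocked in 5% BSA, then probed with primary antibodies for 16 h at 4 °C and an HRP secondary. Bands were normalised to GAPDH, with the 10 min DMSO group set as 100%; n = 3.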

Experiment [5] relates to 3T3-L1. The experiment is described as follows: Activation of AMPK-mediated ACC in mouse 3T3L1 cells assessed as increase in phophorylated ACC level at 0.2 mM after 10 mins by western blot analysis. The experiment is classed as cell-based. The procedure, abridged: as §4
Background: A western blot detects proteins with antibodies after separation by electrophoresis.

The nature of experiment [6]: Downregulation of C/EBP alpha mRNA level in mouse 3T3L1 cells at 0.2 mM after 2 hrs by RT-PCR analysis. The experiment is classed as functional, cell-based. The following applies: 3T3-L1.
A short description of experiment [7]: Downregulation of PPAR-gamma mRNA level in mouse 3T3L1 cells at 0.2 mM after 2 hrs by RT-PCR analysis. The class given is functional, cell-based. The following applies: 3T3-L1.
Experiment [8] relates to 3T3-L1. As to the kind of experiment: Effect on LKB1 expression in mouse 3T3L1 cells at 0.2 mM after 10 mins, 2 and 24 hrs by western blot analysis. The class given is functional, cell-based. The procedure, abridged:
as §4

A short description of experiment [9]: Downregulation of C/EBP beta mRNA level in mouse 3T3L1 cells at 0.2 mM after 24 hrs by RT-PCR analysis. The class given is functional, cell-based. Conditions: 3T3-L1.
The subject of experiment [10] is 3T3-L1. The experiment is described as follows: Activation of AMPK alpha in mouse 3T3L1 cells assessed as increase in phophorylated AMPK alpha at Thr 172 residue level at 0.2 mM after 24 hrs by western blot analysis. The experiment is classed as cell-based. The procedure, abridged: as §4
In experiment [11] the test system is 3T3-L1. The experiment is described as follows: Activation of AMPK-mediated ACC in mouse 3T3L1 cells assessed as increase in phophorylated ACC level at 0.2 mM after 24 hrs by western blot analysis. The class given is cell-based. The procedure, abridged: as §4
Experiment [12] can be described thus: Downregulation of C/EBP delta mRNA level in mouse 3T3L1 cells at 0.2 mM after 24 hrs by RT-PCR analysis. The class given is functional, cell-based. The following applies: 3T3-L1.
Experiment [13] in a line: Downregulation of C/EBP alpha mRNA level in mouse 3T3L1 cells at 0.2 mM after 24 hrs by RT-PCR analysis. The experiment is classed as functional, cell-based. Conditions: 3T3-L1.
The nature of experiment [14]: Downregulation of PPAR-gamma mRNA level in mouse 3T3L1 cells at 0.2 mM after 24 hrs by RT-PCR analysis. The experiment is classed as functional, cell-based. Conditions: 3T3-L1.
The nature of experiment [15]: Downregulation of SREBP-1c mRNA level in mouse 3T3L1 cells at 0.2 mM after 24 hrs by RT-PCR analysis. Conditions: 3T3-L1. The class given is functional, cell-based.
Experiment [16] can be described thus: Decrease in triglyceride accumulation in mouse 3T3L1 cells at 10 uM for 3 days oil red O staining based microscopic analysis. The following applies: 3T3-L1. The experiment is classed as functional, cell-based. The procedure, abridged: (§5)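 3T3-L1 cells differentiated from 2 days post-confluence with IBMX/dexamethasone/insulin cocktail for 3 days, then insulin medium to Day 6. Compounds at 1 and 10 µM added Day 0 for 3 days. Triglyceride read on Day 6 with Oil Red O (formaldehyde fixation, 30 min stain, isopropanol extraction, OD 510 nm); n = 3.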

Experiment [17] relates to HepG2. The experiment is described as follows: Decrease in triglyceride level in human HepG2 cells at 1 uM after 24 hrs by GPO-POD assay in presence of 0.5 mM oleic acid sodium. The experiment is classed as functional. The procedure, abridged: as §1
Experiment [18] in a line: Decrease in triglyceride level in mouse 3T3L1 cells during all developmental stages at 5 uM for 9 days. The experiment is classed as functional, cell-based. Conditions: 3T3-L1. The procedure, abridged:
as §3

Experiment [19] relates to 3T3-L1. As to the kind of experiment: Inhibition of cell proliferation in mouse 3T3L1 cells at 5 uM for 9 days. The experiment is classed as functional, cell-based. The procedure, abridged: as §2
Experiment [20] concerns 3T3-L1. The experiment is described as follows: Inhibition of cell differentiation in mouse 3T3L1 cells assessed as delayed time point of cell contact inhibition at 5 uM for 9 days. The class given is functional. The procedure, abridged:
as §2

Experiment [21] is described as follows: Decrease in triglyceride accumulation in mouse 3T3L1 cells at 1 uM for 3 days oil red O staining based microscopic analysis. The experiment is classed as functional, cell-based. Conditions: 3T3-L1. The procedure, abridged:
as §5

Molecules are shown by their SMILES. Active and inactive are the calls of the source. No cut-off for these calls is given here. Bounds are passed on as bounds.

`O=Cc1c(-c2nc(NCCc3ccccc3)c3ccccc3n2)[nH]c2ccccc12`: the inhibition (INH) in the experiment on HepG2 [1] is > 50%.

A word on the inhibition: it is the share of the control response that was lost under treatment. For the compound `CN(C)CCCC/N=C/c1c(-c2nc3ccccc3c(=O)[nH]2)[nH]c2ccccc12`, the Time with 3T3-L1 [2] stood at 6 days. Also, the inhibition result in [3] is “Active”.

Take `NC(=O)c1ncn([C@@H]2O[C@H](COP(=O)(O)O)[C@@H](O)[C@H]2O)c1N`: the outcome in the experiment on 3T3-L1 [4], in the experiment on 3T3-L1 [5], in the experiment with 3T3-L1 [10] and with 3T3-L1 [11] was Active. Further, the inhibition entry in experiment [6], in experiment [7], in experiment [9], in experiment [12], in [13] and in experiment [14] was “Active” in each case. The inhibition entry in experiment [15] is “Active”. In addition, in the experiment on 3T3-L1 [8], the outcome was inactive.

Consider `O=c1[nH]c(-c2[nH]c3ccccc3c2/C=N/CCN2CCCC2)nc2ccccc12`, for which the Time in the experiment with 3T3-L1 [2] was determined as 6 days. Besides, the inhibition result in experiment [3] is “Active”.

`CCN(CC)c1nc(-c2[nH]c3ccccc3c2C=O)nc2ccccc12`: in experiment [16], the inhibition is 82.2%.

For `CCN(CC)CCNc1nc(-c2[nH]c3ccccc3c2C=O)nc2ccccc12`, the inhibition entry in the experiment with HepG2 [17] was “Active”. Moreover, the inhibition (INH) with HepG2 [1] is > 50%. The compound also displayed an inhibition in experiment [16] of 87.3%.

With `O=Cc1c(-c2nc(NCCN3CCCCC3)c3ccccc3n2)[nH]c2ccccc12`, the inhibition entry (in the experiment on HepG2 [17]; in [3]) was “Active” throughout. The inhibition (INH) in the experiment on HepG2 [1] is > 50%. Moreover, the Time with 3T3-L1 [2] worked out at 6 days. For the same compound, the inhibition in experiment [16] worked out at 87.2%.

`CN1CCN(c2nc(-c3[nH]c4ccccc4c3C=O)nc3ccccc23)CC1` returned an inhibition in experiment [16] of 81.6%.

In the case of `O=Cc1c(-c2nc(NCCCN3CCOCC3)c3ccccc3n2)[nH]c2ccccc12`, the Time with 3T3-L1 [2] was 6 days. For the same compound, the inhibition result in experiment [3] was “Active”.

In the case of `CN(C)CCNc1nc(-c2[nH]c3ccccc3c2C=O)nc2ccccc12`, the inhibition entry in the experiment with HepG2 [17] was “Active”. Moreover, the inhibition in [16] amounted to 80.1%.

Take `O=Cc1c(-c2nc3ccccc3c(=O)[nH]2)[nH]c2ccccc12`: the results for the “inhibition (INH)” value in the experiment on HepG2 [17] and in the experiment on HepG2 [1] were 16.7% and 24.1%, respectively. The inhibition entry (in experiment [18]; in the experiment with 3T3-L1 [19]) was “Active” each time. For the same compound, in the experiment with 3T3-L1 [20], the Time was found to be 5 days. The inhibition in [21] was determined as 14.8%; in [16], 20.1%.
